# CHT block – inhibitors of human choline transporter CHT; hit rate 0.86% among 310,000; CHT-expressing cells, membrane potential dye, choline response; hits give low values; B-score at 10 µM; AID 488975; Q9GZV3;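 active = B-score over 3 SD under the library average, and starting fluorescence ratio not unusually high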;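 note: choline stimulus applied at its EC90 after an EC20 pre-addition; B-score computed on integrated fluorescence ratio after choline addition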
# Target sequence (Q9GZV3 whole entry, looked up): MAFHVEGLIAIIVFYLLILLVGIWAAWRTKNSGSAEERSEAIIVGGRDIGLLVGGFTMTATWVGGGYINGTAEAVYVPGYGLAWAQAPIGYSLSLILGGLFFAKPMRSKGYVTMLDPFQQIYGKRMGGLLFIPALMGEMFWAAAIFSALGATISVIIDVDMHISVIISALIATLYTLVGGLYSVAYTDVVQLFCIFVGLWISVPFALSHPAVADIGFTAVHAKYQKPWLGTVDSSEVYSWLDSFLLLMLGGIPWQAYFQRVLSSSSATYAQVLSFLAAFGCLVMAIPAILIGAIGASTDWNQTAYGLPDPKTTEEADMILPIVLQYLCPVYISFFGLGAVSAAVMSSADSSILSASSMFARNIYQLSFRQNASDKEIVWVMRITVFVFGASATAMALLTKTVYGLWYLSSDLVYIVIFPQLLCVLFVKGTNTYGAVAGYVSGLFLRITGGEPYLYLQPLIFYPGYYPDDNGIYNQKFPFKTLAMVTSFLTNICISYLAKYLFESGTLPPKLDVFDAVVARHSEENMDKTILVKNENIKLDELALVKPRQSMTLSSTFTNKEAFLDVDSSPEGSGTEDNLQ
# CHT allo act – allosterically activates the human high affinity choline transporter. hit rate 0.49% among 310,000. CHT-expressing cells, membrane potential dye, choline EC20; hits give high values; LV-AA mutant CHT in HEK293 cells. Q9GZV3. B-score at 10 µM;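 active = initial fluorescence not abnormally high and integrated response B-score, plate-corrected, over 3 SD above library mean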
# NR2F2 inh – inhibitors of human COUP-TFII (NR2F2); hit rate 0.7% among 370,000; HEK293T NGFI-A luciferase reporter, luminescence; inhibition, % at 8.6 µM; P24468;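 active = inhibition above a per-plate cutoff, mean inhibition of test wells between control levels plus 3 SD, cut at about 38% in these data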;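 note: cells cotransfected with COUP-TFII expression vector driving the NGFI-A reporter; 0% = median of COUP-TF2 test wells and 100% = reporter-only cells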
# NR2E3 ag-1 – NR2E3 (human) agonism | hit rate 0.12% among 320,000 | AID 2300 | Q9Y5X4 | inhibition of corepressor binding, % at 4.78 µM | GST-NR2E3/biotin-RetCOR TR-FRET, 1536-well;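 active = percent inhibition above the cutoff of mean plus 3 SD of all tested compounds, set per screening campaign, cut at about 20% in these data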;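 note: 0% = DMSO wells and 100% = biotin wells as full block of FRET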
#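 System: GST-tagged NR2E3 plus biotinylated RetCOR corepressor; Amount: 1.35 nM GST-tagged NR2E3 final; Dosing: single nominal compound dose of 4.8 µM; Schedule: 5 h incubation at 4 °C; Technique: TR-FRET with europium anti-GST and streptavidin-D2, 340 nm excitation; Controls: biotin wells as high control, 0.6% DMSO wells as low control.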
# NR2E3 ag-2 – activates human NR2E3 receptor; inhibition of corepressor binding, % at 3.98 µM; Q9Y5X4; CHO-S Gal4-NCOR/VP16-NR2E3 two-hybrid, luciferase; hit rate 0.35% among 360,000; AID 602229;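 active = inhibition above the mean of all tested compounds plus 3 SD, cut at about 70% in these data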;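 note: 0% = DMSO with NR2E3 transfected cells and 100% = cells lacking NR2E3 construct; higher means lower luciferase signal from less NR2E3 corepressor binding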
# GalR3 antagonist – antagonists of human GalR3 | HEK293 GalR3-CNG cAMP membrane potential fluorescence; galR3 body fused to GalR1 C-terminus | inhibition, % at 3 µM | hit rate 0.44% among 360,000 | O60755;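 active = inhibition above the screen-wide average plus 3 SD, cut at about 13% in these data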;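 note: forskolin and galanin both at EC90 stimulate the cells; cAMP rise reported by CNG channel membrane potential dye signal; 0% = forskolin plus galanin with DMSO and 100% = forskolin alone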
# CHT inh conf – human CHT inhibition, confirmatory screen. shares compounds with CHT block. CHT-expressing cells, choline membrane potential dye; LV-to-AA substituted CHT, HEK293 cells. CHT activity remaining % of control (hits give low values), % at 10 µM. hit rate 70% among 2,400;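 active = choline transporter activity left, mean of duplicates at 10 µM, below buffer-only control mean minus 3 SD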;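 note: depolarization triggered by choline at its EC90 following an EC20 pre-addition; 0% = hemicholinium-3 full block and 100% = buffer-only control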
# HEK293 CHT ctr – activity in parental HEK293 cells lacking CHT. shares compounds with CHT block. membrane potential dye, choline response; active = decrease or increase beyond buffer ±3SD. membrane potential ratio readout (active if shifted either direction beyond buffer ±3SD; no single direction) at 10 µM. hit rate 4% among 2,400. AID 493222;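 note: parental cells lack the transporter so any hit is non-specific; ratio is peak minus trough fluorescence over baseline after EC90 choline challenge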
# CHT act confirm – confirmation of human choline transporter (CHT) activators. activation, % at 10 µM. shares compounds with CHT allo act. CHT-expressing cells, membrane potential dye fluorescence (FDSS); % of choline EC20–EC90 response window; HEK293 expressing CHT LV-AA mutant; choline added at its EC20. hit rate 91% among 2,500;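 active = primary screen active, with duplicate mean activation above negative control mean plus 3 SD, cut at about 11% in these data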
# HEK293 MP dye – counter-screen for CHT activators: effect in parental HEK293 cells. shares compounds with CHT allo act. hit rate 62% among 2,500. membrane potential dye fluorescence (FDSS); measured after EC20 choline addition. ratio readout change at 10 µM, hits read low;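 active = duplicate-averaged ratio beyond 3 SD from buffer wells, up or down, though filed actives are nearly all decreases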
# GalR3 conf – GalR3 (human) antagonism, confirmation. AID 652245. inhibition, % at 3 µM. shares compounds with GalR3 antagonist. HEK293 GalR3 CNG cAMP biosensor, membrane potential fluorescence; galR3 fused to GalR1 carboxy tail; challenged with forskolin and galanin at EC90. hit rate 59% among 1,600;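 active = inhibition above the primary screen's cutoff, the mean inhibition of all screened compounds plus 3 SD, cut at about 13% in these data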;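 note: 0% = forskolin plus galanin and 100% = forskolin alone with DMSO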
# CNG parental – acts as nonspecific agonist in parental HEK-CNG cells; shares compounds with GalR3 antagonist; HEK293-CNG parental cells, cAMP membrane potential fluorescence; normalised: DMSO wells 0%, forskolin wells 100%; activation, % at 3 µM; hit rate 10% among 1,600; AID 652268; in the data active = activation above about 1.3%
# Starred values were filed as active, the others as inactive; i = inactive; . = no result given. This is a sample that favours compounds with a hit; in the whole collection about 2.3% have one here.
SMILES,CHT block,CHT allo act,NR2F2 inh,NR2E3 ag-1,NR2E3 ag-2,GalR3 antagonist,CHT act confirm,HEK293 MP dye,others
O=C1NCN(c2ccccc2)C12CCN(C(c1nnnn1C1CCCCC1)C1CC1)CC2 (configuration not stated),.,.,-8.7,.,-24.5,-9.6,.,.,
COc1ccc(NC(=O)c2cc([N+](=O)[O-])ccc2N2CCNCC2)cc1,i,i,10.0,3.5,-30.9,-0.6,53.5*,-58.6*,
CCOC(=O)c1cccc(-[n+]2c(-c3ccccc3)cc(-c3ccccc3)cc2-c2ccccc2)c1,i,i,33.4,0.7,-6.0,-6.1,.,.,
CN(C)C(=O)Oc1cccc(OCc2n(C)c3ccccc3[n+]2C)c1,i,6.96*,-3.5,-2.3,7.8,1.6,54.8*,-42.2*,
Cc1cc(N2CCOCC2)nc2ccc(NC(=O)CCC(=O)N3CCC4(CC3)OCCO4)cc12,i,i,-14.5,-2.5,-19.4,-3.7,52.8*,-38*,
O=S(=O)(c1ccc2ccccc2c1)N1Cc2cc(Br)ccc2-n2nncc2C1,.,.,-6.6,.,.,0.0,.,.,
CC(C)(C)Cc1nnc(NC(=O)COc2ccc(Cl)cc2Cl)o1,.,.,-0.4,.,.,.,.,.,
Clc1ccc(CCC(Cn2ccnc2)Sc2c(Cl)cccc2Cl)cc1 (configuration not stated),i,i,10.2,-2.3,16.0,.,30.2*,-27.4*,
Clc1ccc(C(Cn2ccnc2)OCc2csc3c(Cl)cccc23)c(Cl)c1 (configuration not stated),i,i,1.2,-5.1,-2.9,-4.0,.,.,
Cc1cccc(C)c1-n1nnnc1C(c1ccccc1OC(F)(F)F)N1CCC(n2c(=O)[nH]c3ccccc32)CC1 (configuration not stated),.,.,1.9,.,28.7,-5.1,.,.,
CN1C2CCC1CC(OC(=O)c1ccc(Cl)cc1)C2 (configuration not stated),i,i,-4.8,-5.1,-21.2,-4.5,.,.,
COc1ccc(C(=O)OC2C[C@H]3CC[C@H](C2)N3C)cc1OC (some centres not stated),i,6.57*,17.3,6.4,-6.2,.,40.2*,-32.2*,
Cc1cc(C)[n+](CCCC[n+]2c(C)cc(C)cc2C)c(C)c1,i,7.89*,-7.6,1.4,-1.5,-5.5,73.0*,-98.6*,
COC(=O)C1C(c2ccc(Cl)cc2)CC2CCC1N2C (configuration not stated),.,.,-26.3,.,.,-2.6,.,.,
CC(C)(C)NCC(O)c1cc(Cl)c(N)c(Cl)c1 (configuration not stated),-5.12*,i,-30.5,-0.8,-26.1,23.8*,.,.,CHT inh conf=37.1%*;HEK293 CHT ctr=i;GalR3 conf=30.6*;CNG parental=5.3*
CCOC(=O)c1ccc(-[n+]2c(-c3ccccc3)cc(-c3ccccc3)cc2-c2ccccc2)cc1,i,7.66*,.,-0.8,.,.,62.9*,i,
C[n+]1c(-c2ccccc2)cc(-c2ccc(Cl)cc2)cc1-c1ccccc1,i,7.19*,10.0,3.3,-7.3,-1.1,29.7*,-29.2*,
CCOC(=O)[C@]12Cc3c(cc(OC)c(OC)c3OC)[C@H]1N(C(C)C)C(=O)c1cc(OC)ccc12,.,.,4.8,.,-26.5,0.2,.,.,
C[C@@H]1CNCCN1c1ccc(N2CC[C@H](O)C2)c(C#N)c1,.,.,-0.6,.,.,-4.9,.,.,
O=[N+]([O-])c1ccc(N2CCCC2)cc1N/N=C1\CN2CCC1CC2,i,6.55*,-2.0,-1.8,-16.5,-6.0,55.2*,-72.9*,
CCC(c1nnnn1C1CCCCC1)N1CCC2(CC1)C(=O)NCN2c1ccccc1 (configuration not stated),.,.,6.4,.,-8.4,-5.8,.,.,
CNC(=S)N(C)CCc1cc2c(c(OC)c1/C=C1/C(=O)NC(=O)N(C)C1=O)OCO2,i,6.56*,10.2,1.2,-39.3,-5.9,37.2*,-54*,
c1ccc(-c2[nH]c(-c3ccccc3)[n+](CC3CO3)c2-c2ccccc2)cc1 (configuration not stated),i,i,-5.3,-4.3,-4.5,-8.0,25.0*,i,
c1ccc2oc(-c3ccc4c(c3)CNCc3cnnn3-4)cc2c1,.,.,-60.2,.,-75.4,-6.5,.,.,
C=C1C(=O)OC2CC3(C)OC3C3OC3C3=CC(OC3=O)C12 (configuration not stated),.,.,12.4,.,44.1,11.3,.,.,
SMILES,CHT block,CHT allo act,NR2F2 inh,NR2E3 ag-1,NR2E3 ag-2,GalR3 antagonist,CHT act confirm,HEK293 MP dye,others
C=CC12CN(C)C3C4COC(CC41)C1(C(=O)Nc4ccccc41)C32 (configuration not stated),.,.,-21.2,.,14.7,-0.7,.,.,
O=C(N/N=C1/CN2CCC1CC2)c1cc2ccccc2cc1O,i,i,-6.0,3.9,-7.9,-2.9,.,.,
CCOC(=O)c1c(N)n(CCN2CCCCC2)c2nc3ccccc3nc12,i,i,4.5,0.2,-22.8,-3.2,28.6*,-41.8*,
CN1CCN(c2ncnc3c2cnn3C)CC1,i,i,-5.0,5.3,-6.8,-4.8,52.1*,-59.5*,
CCOc1cc(-c2nc3c(C)cccn3c2NCC2CCCO2)ccc1O (configuration not stated),i,6.43*,5.1,-0.4,-2.7,-3.5,55.9*,-33.7*,
O=[N+]([O-])c1ccc(N2CCNCC2)cc1NCC1CCCO1 (configuration not stated),i,8.98*,-1.5,-1.8,-14.6,-6.9,56.5*,-65.7*,
CC(C)(C)n1nnnc1C(c1cccc2ccccc12)N1CCC2(CC1)C(=O)NCN2c1ccccc1 (configuration not stated),.,.,7.7,.,-17.5,-5.9,.,.,
CC(=NCCCn1ccnc1)c1c(O)n(C)c(=O)n(C)c1=O,i,i,15.7,-1.9,-0.5,-4.9,48.4*,-33.5*,
Cc1cc(C)n2nc(C)[n+](C)c2n1,i,7.99*,-7.7,2.1,-32.7,-4.1,60.2*,-33.9*,
CCN(CC)CCN1Cc2ccccc2C1=N,i,11*,-3.2,1.4,-6.0,3.1,75.4*,-72.8*,
